# Shown are actives, neighbours in structure and some others; about 2.1% of the full set was active somewhere.
# Cneo AK release – causes C. neoformans cell lysis; adenylate kinase release luminescence, 4 h; normalised: neutral wells 0, clomiphene wells 100; lysis activity, % at 15 µM; 0.2% of 360,000 active; AID 651654;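 active means mean lysis activity across replicates of at least 80%, whatever share of replicates individually reach that level; inactive means mean lysis activity below 80%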
#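 Schedule: static 4 h at 37 °C with compound, 1 h detection; system: C. neoformans cells; benchmarks: Clomiphene as positive control; buffer or medium: fresh YPD medium; measure: luminescence rise reflecting yeast cell lysis; measured by: luminescent adenylate kinase detection reagent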
# Statin myotox sup – suppressors of simvastatin-induced myotoxicity in C2C12 myotubes; ATP luminescence, 48 h; scaled: DMSO 0, geranylgeraniol control 100; rescue of ATP level, % at 7.49 µM; 0.78% of 330,000 active; AID 602340;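 active means mean ATP rescue above about 67%, or every replicate alone reaching that limit, limit read from the data, passing the limit was not always enough; inconclusive means no clear call, values can overlap the other calls; inactive means mean under the limit and some replicate under it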;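 further: myotubes were challenged with 10 µM simvastatin during compound exposure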
# DENV2 CPE – DENV2-induced cell death inhibition. DENV2-infected cells, cytopathic effect rescue, plate reader. CPE inhibition, % at 9.99 µM. 1.7% of 350,000 active; in the data active means CPE inhibition above about 20%, passing the limit was not always enough; inconclusive means no clear call, values can overlap the other calls; tested in BHK-21 cells;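 further: 0% = median of neutral control wells and 100% = median of positive control wells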
# Xi reactivation – activators of X-chromosome reactivation in mouse fibroblasts | 0.055% of 360,000 active | XiGFP mouse fibroblasts, % GFP-positive cells imaging, 3 d; cells co-treated with 5-aza-dC sensitizer; scaled so ellipticine positive control = 100% | activation, % at 7.58 µM;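 active means mean normalized replicate activation at least 10% and every replicate at or above 10%; inconclusive means only one of the two criteria met; inactive means mean below 10% and not all replicates reach 10%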;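 further: 0% = median of on-plate neutral control wells and 100% = ellipticine 6 µM median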
#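 assay system = SV40-immortalized XiGFP fibroblast cells, line 68-5-11 | buffer or medium = DMEM plus 5-aza-dC sensitizer | doses = single-point pinned compound dosing | times = 3-day compound exposure, then 15 min fixation at room temperature | benchmarks = positive control ellipticine, 6 µM final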
# * marks the source's active call; other numbers are inactive results; u = inconclusive; x = no result shown.
SMILES,Cneo AK release,Statin myotox sup,DENV2 CPE,Xi reactivation
CCCCNc1c(-c2ccc(-c3ccc(C(C)=O)cc3)c(OC)c2)nc2cc(C)ccn12,0,-65,61*,0
CCC(=O)N1CC[C@@H]2[C@@H](CO)Nc3ccc(C#Cc4ccc(F)cc4)cc3[C@@H]21,7,1,5,0
C/C(=N\NC(N)=S)c1cc(-c2ccccc2)c(-c2ccccc2)s1,19,108*,u,0
CC(Sc1nnnn1C1CC1)C(=O)Nc1cccc(S(=O)(=O)N2CCOCC2)c1 (stereo not given),-1,10,-4,0
Cc1noc(C)c1NC(=O)N(C)C[C@@H]1OCCCC[C@H](C)Oc2ccc(NC(=O)C3CCCCC3)cc2C(=O)N([C@@H](C)CO)C[C@H]1C,-2,x,u,0
CC(=O)Nc1ccc(/C=C/c2nc3ccccc3[nH]c2=O)cc1,7,-2,6,0
Cc1cccc(OCCCCc2c(C)n[nH]c2C)c1C,28,103*,2,x
COc1cc(/C=N\Nc2ccc([N+](=O)[O-])cc2)ccc1OCC(=O)Nc1ccc(C)c(C)c1,-5,-2,x,x
CCCOc1cccc(C(=O)Nc2ccc(CN3CCOCC3)cc2)c1,0,-11,25*,0
COCC(=O)N[C@@H]1C=C[C@H](CC(=O)N2CCCCC2)O[C@@H]1CO,x,3,x,0
CO[C@@H]1CN(C)C(=O)c2ccc(NC(=O)Nc3ccccc3)cc2OC[C@@H](C)N(C(C)=O)C[C@H]1C,x,x,26*,0
C[C@H](NC(=O)C[C@H]1CC[C@H]2[C@@H](COC[C@H](O)CN2C(=O)Nc2cccc(F)c2)O1)c1ccccc1,-8,-12,-2,0
Cc1nc2ccc(NS(=O)(=O)c3ccc(Br)cc3)cc2s1,-1,-59,1,0
COC(=O)c1cn(Cc2ccc(C(F)(F)F)cc2)cc(F)c1=O,3,103*,-2,0
Cc1ccc(NC(=O)c2cnn(C)c2)cc1[N+](=O)[O-],x,x,3,0
CCNC(=O)C[C@@H]1CC[C@H]2[C@@H](COC[C@@H](O)CN2C(=O)Nc2c(C)noc2C)O1,-3,18,-6,0
C#CCOCCOCCOCCNc1nc(N2CCOCC2)nc(N2CCN(C(=O)CCCCCCCCCCNC(=O)[C@@H]([C@H](C)O)n3cc(C)nn3)CC2)n1,1,-5,3,0
O=C(C[C@H]1CC[C@@H]2[C@H](COC[C@H](O)CN2S(=O)(=O)c2ccccc2)O1)NCCN1CCCC1,x,x,28*,0
Cc1ccc(S(=O)(=O)N(CC(=O)NCc2ccc(F)cc2)C(=O)N2CCN(C)CC2)cc1,-1,9,31*,0
COC(=O)C1=C(C)N(Cc2ccco2)C(=O)N[C@@H]1c1ccco1,-1,8,60*,0
Cc1ccc(C(c2nnnn2Cc2cccs2)N2CCN(Cc3ccc4c(c3)OCO4)CC2)cc1 (stereo not given),3,x,x,x
OC[C@@H]1[C@@H](c2ccc(-c3ccccc3F)cc2)[C@@H]2CN(Cc3ccncc3)CCCCN12,-1,x,22*,0
COCC#Cc1cnc2c(c1)C(=O)N([C@H](C)CO)C[C@H](C)[C@H](CN(C)C(=O)C1CC1)O2,101*,4,-9,0
COc1cc(OC)cc(C(=O)NNC(=O)CCCOc2ccccc2)c1,0,13,3,0
CC(C)NC(=O)N(C)C[C@@H]1Oc2cc(C3=CCCC3)ccc2S(=O)(=O)N([C@@H](C)CO)C[C@@H]1C,54,19,x,0
SMILES,Cneo AK release,Statin myotox sup,DENV2 CPE,Xi reactivation
CC(=O)Nc1nc2n(n1)C(c1ccc(F)cc1)C=C(c1ccccc1)N2 (stereo not given),1,133*,x,x
COc1ccc(NC(=O)N(C)C[C@@H]2Oc3ccc(NS(=O)(=O)c4ccc(F)cc4)cc3C(=O)N([C@@H](C)CO)C[C@H]2C)cc1,3,-26,4,0
CCCNC(=O)C[C@@H]1CC[C@@H]2[C@H](COC[C@H](O)CN2S(=O)(=O)c2ccc(Oc3ccccc3)cc2)O1,8,11,-7,0
O=C1ON=C(c2ccccc2)/C1=C\c1ccco1,-3,-2,u,0
O=[N+]([O-])c1cc(S(=O)(=O)C(F)(F)F)ccc1Sc1nc2ccccc2s1,4,86*,x,x
C[C@H]1CN([C@@H](C)CO)C(=O)c2cc(C3=CCCCC3)cnc2O[C@H]1CN(C)C(=O)Nc1ccc(F)cc1,-3,-4,9,0
COc1ccc(-c2ccc([C@@H]3[C@@H](C#N)N(C(=O)C4CCC4)[C@H]3CO)cc2)cc1,-1,4,72*,0
O=C(NCC[C@@H]1CC[C@@H](NC(=O)C2CCCC2)[C@@H](CO)O1)c1ccc(F)cc1,4,-4,-10,0
Cc1ccc(S(=O)(=O)N(C)C[C@@H]2OCCCC[C@H](C)Oc3ccc(NC(=O)c4ccncc4)cc3C(=O)N([C@H](C)CO)C[C@H]2C)cc1,6,x,-1,0
COc1ccc(C(N)c2csc(Nc3cc(Oc4ccccc4)ncn3)n2)cc1 (stereo not given),2,4,53*,0
COc1ccc(S(=O)(=O)N2CC[C@@H]3[C@H]2c2cc(-c4ccccc4F)ccc2N(C)[C@H]3CO)cc1,2,-9,26*,0
C[C@@H]1CN([C@H](C)CO)C(=O)Cc2cc(NC(=O)Cc3ccccc3)ccc2O[C@@H]1CN(C)Cc1ccc(Cl)c(Cl)c1,1,61,88*,0
COc1ccc(Nc2c(CC(C)C)nc3nc(C)cc(C)n23)cc1,x,x,-8,0
C[C@H]1CN([C@@H](C)CO)C(=O)Cc2cc(NC(=O)Nc3ccc(C(F)(F)F)cc3)ccc2O[C@@H]1CN(C)C(=O)Nc1cccc2ccccc12,-2,44,-6,0
CC(NC(=O)Nc1ccc(O)cc1)(C(F)(F)F)C(F)(F)F,9,-1,x,x
CC(C)NC(=O)N(C)C[C@@H]1OCCCC[C@H](C)Oc2ccc(NC(=O)c3ccccc3)cc2C(=O)N([C@H](C)CO)C[C@H]1C,91*,x,0,2
O=C1C2C3c4ccccc4C(c4ccccc43)C2c2nc3ccccc3n21 (stereo not given),1,115*,x,x
CNC[C@@H]1Oc2ccc(NS(=O)(=O)c3ccc(Cl)cc3)cc2C(=O)N([C@H](C)CO)C[C@H]1C,108*,13,-14,-1

# Screens: PubChem BioAssay, Broad Institute
